Assay results reported in ChEMBL document CHEMBL1132464, “Specific nonpeptide photoprobes as tools for the structural study of the angiotensin II AT(1) receptor” (J Med Chem, 1999).

How the values were obtained:
[1] = biological target: T1, Type-1 angiotensin II receptor A (Rattus norvegicus, UniProt P25095); test: The compound was evaluated for the inhibition of [125I]-Sar-AII binding to Angiotensin II receptor, type 1 from purified rat liver membranes.; assay type: cell membranes, Membrane
T1 sequence (P25095 whole entry): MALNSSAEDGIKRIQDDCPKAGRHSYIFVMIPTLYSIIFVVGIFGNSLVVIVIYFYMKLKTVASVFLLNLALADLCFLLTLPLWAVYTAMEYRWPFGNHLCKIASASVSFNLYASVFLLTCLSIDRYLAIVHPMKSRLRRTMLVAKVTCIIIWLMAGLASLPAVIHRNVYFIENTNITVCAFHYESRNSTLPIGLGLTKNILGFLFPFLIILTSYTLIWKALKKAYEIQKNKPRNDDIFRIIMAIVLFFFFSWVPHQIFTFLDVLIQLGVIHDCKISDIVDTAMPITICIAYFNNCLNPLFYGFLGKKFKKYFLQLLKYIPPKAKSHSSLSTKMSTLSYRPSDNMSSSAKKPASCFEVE
Outline: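 Purified rat liver membranes (AT1 only), 10 μg protein/assay, competition against [125I]Sar1-AII tracer for 30 min at 30 °C in 50 mM phosphate pH 7.4, 5 mM MgCl2, 0.1 mg/mL bacitracin, 0.6% Me2SO, no BSA; triplicates; GF/C filtration; Ki via Ekins equation.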

[2] = biological target: T2, Type-1 angiotensin II receptor A (Rattus norvegicus) (UniProt P25095); test: The compound was evaluated for irreversible binding to [125I]Sar-AII in CHO cells expressing the Angiotensin II receptor, type 1 with UV irradiation.; assay type: cell-based
T2 sequence (whole entry): T1 sequence (P25095 whole entry)
Outline: (§1)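 CHO cells stably expressing rat AT1A receptor in 24-well clusters; incubated 4 h at 4 °C in dark with photoactivatable ligand (nonpeptide 50 or 10 nM; peptide azido probe 10 nM) in PBS pH 7.4, 5 mM MgCl2, 0.1 mg/mL bacitracin; washed, irradiated or not 5 min at 0 °C, 254 nm; two 30-min 30 °C dissociation incubations; remaining sites titrated with 5 nM [125I]Sar1-AII, 2 h, 4 °C; % of control, triplicates.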

[3] = biological target: T2, Type-1 angiotensin II receptor A (Rattus norvegicus); test: The compound was evaluated for irreversible binding to [125I]Sar-AII in CHO cells expressing the Angiotensin II receptor, type 1 without UV irradiation.; assay type: cell-based; outline: as §1
Oryctolagus cuniculus = organism: Oryctolagus cuniculus; test: The compound was evaluated for the inhibition of AII-induced contraction in the rabbit aorta strips.; assay type: functional
Outline: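 Rabbit aortic rings (4 mm) in 37 °C organ baths, Krebs-Henseleit gassed O2/CO2 95/5, passive tension 2 g, isometric tension recorded; three to five antagonist concentrations, one per ring, against 3 nM AII contraction; IC50 = concentration halving AII response; mean of six experiments.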

[4] = biological target: T1, Type-1 angiotensin II receptor A; test: The compound was evaluated for the direct binding of tritiated compound to the recombinant Angiotensin II receptor, type 1 stably expressed in CHO cells.; assay type: cell-based
Outline: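 Intact CHO cells stably expressing rat AT1A, grown to confluence (~5 × 10^5 cells/well), incubated 4 h at 4 °C with graded tritiated ligand in PBS pH 7.4, 5 mM MgCl2, 0.1 mg/mL bacitracin, 0.6% Me2SO; nonspecific binding with excess Sar1-AII or unlabeled nonpeptide; ice-cold washes, NaOH lysis, scintillation counting; Kd by Scatchard analysis, mean of four experiments.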

Row | Ki [1] [nM] | Control [2] [%] | Control [3] [%] | IC50 (Oryctolagus cuniculus) [nM] | Kd [4] [nM] | Structure (SMILES)
1 | 1.5 | 55 | 50 | 3.5 | – | CCCCc1ncc(CNc2ccccc2C(=O)O)n1Cc1ccc(C(=O)NS(=O)(=O)c2ccccc2N=[N+]=[N-])cc1
2 | – | – | – | – | 3.5 | [3H]c1nc(CCCC)n(Cc2ccc(C(=O)O)cc2)c1CNc1ccccc1C(=O)O
3 | 12.1 | – | – | 3.6 | – | CCCCc1ncc(CNc2ccccc2C(=O)O)n1Cc1ccc(C(=O)O)cc1
4 | 2.5 | – | – | 0.8 | – | CCCCc1ncc(CNc2ccccc2C(=O)O)n1Cc1ccc(C(=O)NS(=O)(=O)c2ccccc2Cl)cc1
5 | – | – | – | – | 1.3 | [3H]c1ccc(S(=O)(=O)NC(=O)c2ccc(Cn3c(CNc4ccccc4C(=O)O)cnc3CCCC)cc2)c(Cl)c1
6 | 22 | 64 | 91 | 6.3 | – | CCCCc1ncc(CNc2cc(N=[N+]=[N-])ccc2C(=O)O)n1Cc1ccc(C(=O)O)cc1
7 | – | – | – | – | 11.8 | [3H]c1nc(CCCC)n(Cc2ccc(C(=O)O)cc2)c1C([3H])Nc1cc(N=[N+]=[N-])ccc1C(=O)O (stereo not given)
